Assay results published in ChEMBL document CHEMBL4330069, “Boosting the efficacy of anti-MRSA β-lactam antibiotics via an easily accessible, non-cytotoxic and orally bioavailable FtsZ inhibitor” (Eur J Med Chem, 2019).
In brackets after ≈: the same amount, converted by molar mass.

Columns and labels:
Type in all cases: functional
Staphylococcus aureus [1] = assay: Synergistic antibacterial activity against multidrug-resistant Staphylococcus aureus isolate 254 in presence of cefuroxime by broth microdilution assay
Summary of the method: (§1)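 CLSI broth microdilution on clinical MRSA isolates. MICs were measured for the β-lactam alone, the test agent alone and the two combined. Compounds were dissolved in DMSO, and growth inhibition was scored by eye. FIC index is the sum, over both agents, of MIC in combination divided by MIC alone. An FIC index ≤0.5 was taken as synergy.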

Staphylococcus aureus [2] = assay: Synergistic antibacterial activity against multidrug-resistant Staphylococcus aureus isolate 2895 assessed as fractional Inhibitory concentration index in presence of methicillin by broth microdilution assay
Staphylococcus aureus [3] = assay: Synergistic antibacterial activity against multidrug-resistant Staphylococcus aureus isolate 1402 in presence of cloxacillin by broth microdilution assay
Summary of the method: (§2)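 Clinical MRSA isolate panel; compound and β-lactam tested alone and in combination by CLSI broth microdilution, compounds dissolved in DMSO, growth inhibition scored by eye, run in duplicate. FIC index = FIC(compound) + FIC(drug), each the MIC in combination divided by the MIC alone; an index ≤ 0.5 was called synergy.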

Staphylococcus aureus [4] = assay: Synergistic antibacterial activity against multidrug-resistant Staphylococcus aureus isolate 2224 in presence of meropenem by broth microdilution assay; summary of the method: as §2
Staphylococcus aureus [5] = assay: Synergistic antibacterial activity against multidrug-resistant Staphylococcus aureus isolate 3589 in presence of amoxicillin by broth microdilution assay
Staphylococcus aureus [6] = assay: Synergistic antibacterial activity against multidrug-resistant Staphylococcus aureus isolate 1402 assessed as fractional Inhibitory concentration index in presence of cloxacillin by broth microdilution assay
Summary of the method: (§3)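 CLSI broth microdilution run on clinical MRSA isolates with each β-lactam alone, the test agent alone, and the two combined; agents dissolved in DMSO. Growth inhibition was read by eye. FIC index = FIC(compound) + FIC(β-lactam), where each FIC is the MIC in combination divided by the MIC alone. An index ≤0.5 was taken as synergy.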

Staphylococcus aureus [7] = assay: Synergistic antibacterial activity against multidrug-resistant Staphylococcus aureus isolate 2901 assessed as fractional Inhibitory concentration index in presence of amoxicillin by broth microdilution assay
Staphylococcus aureus [8] = assay: Antibacterial activity against multidrug-resistant Staphylococcus aureus isolate 1136 by broth microdilution assay
Summary of the method: (§4)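 Broth microdilution MIC per CLSI guidelines against clinical MRSA isolates, for β-lactams and test compound alone and in combination. Compounds were dissolved in DMSO. Growth was read by eye, in duplicate. FIC index = FIC(compound) + FIC(drug); synergy defined as FIC index ≤0.5.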

Staphylococcus aureus [9] = assay: Synergistic antibacterial activity against multidrug-resistant Staphylococcus aureus isolate 358 in presence of cefuroxime by broth microdilution assay
Staphylococcus aureus [10] = assay: Synergistic antibacterial activity against multidrug-resistant Staphylococcus aureus isolate 1402 in presence of cefuroxime by broth microdilution assay; summary of the method: as §2
Staphylococcus aureus [11] = assay: Synergistic antibacterial activity against multidrug-resistant Staphylococcus aureus isolate 200 in presence of amoxicillin by broth microdilution assay; summary of the method: as §2
Staphylococcus aureus [12] = assay: Synergistic antibacterial activity against multidrug-resistant Staphylococcus aureus isolate 1136 assessed as fractional Inhibitory concentration index in presence of cloxacillin by broth microdilution assay; summary of the method: as §3
Staphylococcus aureus [13] = assay: Synergistic antibacterial activity against multidrug-resistant Staphylococcus aureus isolate 2901 in presence of meropenem by broth microdilution assay; summary of the method: as §1
Staphylococcus aureus [14] = assay: Synergistic antibacterial activity against multidrug-resistant Staphylococcus aureus isolate 1749 assessed as fractional Inhibitory concentration index in presence of cefuroxime by broth microdilution assay; summary of the method: as §3
Staphylococcus aureus [15] = assay: Synergistic antibacterial activity against multidrug-resistant Staphylococcus aureus isolate 3580 assessed as fractional Inhibitory concentration index in presence of meropenem by broth microdilution assay
Staphylococcus aureus [16] = assay: Synergistic antibacterial activity against multidrug-resistant Staphylococcus aureus isolate 3580 assessed as fractional Inhibitory concentration index in presence of cloxacillin by broth microdilution assay
Staphylococcus aureus [17] = assay: Synergistic antibacterial activity against multidrug-resistant Staphylococcus aureus isolate 200 in presence of methicillin by broth microdilution assay; summary of the method: as §2
Staphylococcus aureus [18] = assay: Synergistic antibacterial activity against multidrug-resistant Staphylococcus aureus isolate 254 assessed as fractional Inhibitory concentration index in presence of cloxacillin by broth microdilution assay
Staphylococcus aureus [19] = assay: Synergistic antibacterial activity against multidrug-resistant Staphylococcus aureus isolate 3580 assessed as fractional Inhibitory concentration index in presence of cefuroxime by broth microdilution assay
Staphylococcus aureus [20] = assay: Antibacterial activity against multidrug-resistant Staphylococcus aureus isolate 2919 by broth microdilution assay; summary of the method: as §4
Staphylococcus aureus [21] = assay: Synergistic antibacterial activity against multidrug-resistant Staphylococcus aureus isolate 2728 in presence of methicillin by broth microdilution assay; summary of the method: as §1
Staphylococcus aureus [22] = assay: Antibacterial activity against Staphylococcus aureus ATCC 29213 after 20 hrs; conditions: ATCC 29213, 20 h
Summary of the method: (§5)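 Broth microdilution MIC per CLSI guidelines, compounds dissolved in DMSO. Resistant mutants were selected by serial passage of ATCC 29213 in LB at 37 °C with shaking at 250 rpm. Each 20 h culture started at half the MIC, and the concentration was doubled at each transfer. Growth inhibition was read by eye, in duplicate.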

Staphylococcus aureus [23] = assay: Synergistic antibacterial activity against multidrug-resistant Staphylococcus aureus isolate 2516 assessed as fractional Inhibitory concentration index in presence of methicillin by broth microdilution assay; summary of the method: as §3
Staphylococcus aureus [24] = assay: Antibacterial activity against Staphylococcus aureus ATCC 29213 harboring FtsZ 128 mutation after 20 hrs; conditions: ATCC 29213, 20 h; summary of the method: as §5
Staphylococcus aureus [25] = assay: Synergistic antibacterial activity against multidrug-resistant Staphylococcus aureus isolate 2901 in presence of cefuroxime by broth microdilution assay; summary of the method: as §1
Staphylococcus aureus [26] = assay: Synergistic antibacterial activity against multidrug-resistant Staphylococcus aureus isolate 1749 assessed as fractional Inhibitory concentration index in presence of cloxacillin by broth microdilution assay; summary of the method: as §3
Staphylococcus aureus [27] = assay: Synergistic antibacterial activity against multidrug-resistant Staphylococcus aureus isolate 417 in presence of methicillin by broth microdilution assay
Staphylococcus aureus [28] = assay: Synergistic antibacterial activity against multidrug-resistant Staphylococcus aureus isolate 254 in presence of methicillin by broth microdilution assay; summary of the method: as §1
Staphylococcus aureus [29] = assay: Antibacterial activity against multidrug-resistant Staphylococcus aureus isolate 2895 by broth microdilution assay; summary of the method: as §4
Staphylococcus aureus [30] = assay: Synergistic antibacterial activity against multidrug-resistant Staphylococcus aureus isolate 1749 assessed as fractional Inhibitory concentration index in presence of meropenem by broth microdilution assay; summary of the method: as §3
Staphylococcus aureus [31] = assay: Synergistic antibacterial activity against multidrug-resistant Staphylococcus aureus isolate 2516 in presence of methicillin by broth microdilution assay; summary of the method: as §1
Staphylococcus aureus [32] = assay: Synergistic antibacterial activity against multidrug-resistant Staphylococcus aureus isolate 2224 assessed as fractional Inhibitory concentration index in presence of amoxicillin by broth microdilution assay; summary of the method: as §3
Staphylococcus aureus [33] = assay: Synergistic antibacterial activity against multidrug-resistant Staphylococcus aureus isolate 1717 in presence of cloxacillin by broth microdilution assay; summary of the method: as §2
Staphylococcus aureus [34] = assay: Synergistic antibacterial activity against multidrug-resistant Staphylococcus aureus isolate 757 in presence of methicillin by broth microdilution assay
Staphylococcus aureus [35] = assay: Synergistic antibacterial activity against multidrug-resistant Staphylococcus aureus isolate 2516 in presence of cefuroxime by broth microdilution assay; summary of the method: as §1
Staphylococcus aureus [36] = assay: Antibacterial activity against multidrug-resistant Staphylococcus aureus isolate 3580 by broth microdilution assay; summary of the method: as §4
Staphylococcus aureus [37] = assay: Antibacterial activity against multidrug-resistant Staphylococcus aureus isolate 256 by broth microdilution assay; summary of the method: as §4

Compound: CCCCCCCCCNc1ccc(F)c(C(N)=O)c1F
- MIC (Staphylococcus aureus [1]): 4 µg/mL
- fractional inhibitory concentration index (FICI) (Staphylococcus aureus [2]): 0.3
- MIC (Staphylococcus aureus [3]): 1 µg/mL
- MIC (Staphylococcus aureus [4]): 8 µg/mL
- MIC (Staphylococcus aureus [5]): 8 µg/mL
- fractional inhibitory concentration index (FICI) (Staphylococcus aureus [6]): 0.8
- fractional inhibitory concentration index (FICI) (Staphylococcus aureus [7]): 0.1
- MIC (Staphylococcus aureus [8]): 16 µg/mL (≈ 53.6 µM)
- MIC (Staphylococcus aureus [9]): 2 µg/mL
- MIC (Staphylococcus aureus [10]): 2 µg/mL
- MIC (Staphylococcus aureus [11]): 8 µg/mL
- fractional inhibitory concentration index (FICI) (Staphylococcus aureus [12]): 0.4
- MIC (Staphylococcus aureus [13]): 4 µg/mL
- fractional inhibitory concentration index (FICI) (Staphylococcus aureus [14]): 1.1
- fractional inhibitory concentration index (FICI) (Staphylococcus aureus [15]): 1.3
- fractional inhibitory concentration index (FICI) (Staphylococcus aureus [16]): 0.5
- MIC (Staphylococcus aureus [17]): 4 µg/mL
- fractional inhibitory concentration index (FICI) (Staphylococcus aureus [18]): 0.2
- fractional inhibitory concentration index (FICI) (Staphylococcus aureus [19]): 0.1
- MIC (Staphylococcus aureus [20]): 16 µg/mL (≈ 53.6 µM)
- MIC (Staphylococcus aureus [21]): 4 µg/mL
- MIC (Staphylococcus aureus [22]): 1 µg/mL (≈ 3.35 µM)
- fractional inhibitory concentration index (FICI) (Staphylococcus aureus [23]): 0.2
- MIC (Staphylococcus aureus [24]): 128 µg/mL (≈ 429 µM)
- MIC (Staphylococcus aureus [25]): 2 µg/mL
- fractional inhibitory concentration index (FICI) (Staphylococcus aureus [26]): 1.3
- MIC (Staphylococcus aureus [27]): 2 µg/mL
- MIC (Staphylococcus aureus [28]): 4 µg/mL
- MIC (Staphylococcus aureus [29]): 16 µg/mL (≈ 53.6 µM)
- fractional inhibitory concentration index (FICI) (Staphylococcus aureus [30]): 10
- MIC (Staphylococcus aureus [31]): 4 µg/mL
- fractional inhibitory concentration index (FICI) (Staphylococcus aureus [32]): 0.2
- MIC (Staphylococcus aureus [33]): 1 µg/mL
- MIC (Staphylococcus aureus [34]): 4 µg/mL
- MIC (Staphylococcus aureus [35]): 2 µg/mL
- MIC (Staphylococcus aureus [36]): 32 µg/mL (≈ 107 µM)
- MIC (Staphylococcus aureus [37]): 1020 µg/mL (≈ 3430 µM)
